Results: ChEMBL document CHEMBL1765070, “Structure-based design of potent and selective 3-phosphoinositide-dependent kinase-1 (PDK1) inhibitors” (J Med Chem, 2011)

Columns and labels:
[1] = system: Mus musculus; assay: Inhibition of PDK1-mediated AKT phosphorylation at Thr308 residue in human OCI-AML-2 cells xenografted in SCID mouse at 100 mg/kg, ip after 6 hrs by LC/MS/MS analysis; settings: OCI-AML2, ip, read-out: INH
[2] = biological target: Serine/threonine-protein kinase 17A (Homo sapiens) (UniProt Q9UEE5); assay: Inhibition of human DRAK1 assessed as residual activity at 10 uM
[3] = biological target: Serine/threonine-protein kinase Sgk2 (Homo sapiens) (UniProt Q9HBY8); assay: Inhibition of human SGK2 assessed as residual activity at 10 uM
[4] = biological target: Death-associated protein kinase 3 (Homo sapiens) (UniProt O43293); assay: Inhibition of human ZIPK assessed as residual activity at 10 uM
[5] = biological target: Serine/threonine-protein kinase Sgk1 (Homo sapiens) (UniProt O00141); assay: Inhibition of human SGK assessed as residual activity at 10 uM
[6] = biological target: Vascular endothelial growth factor receptor 2 (Homo sapiens, UniProt P35968); assay: Inhibition of VEGFR2
[7] = biological target: Serine/threonine-protein kinase BRSK2 (Homo sapiens) (UniProt Q8IWQ3); assay: Inhibition of human BRSK2 assessed as residual activity at 10 uM
[8] = biological target: Inhibitor of nuclear factor kappa-B kinase subunit alpha (Homo sapiens, UniProt O15111); assay: Inhibition of IKK1
[9] = Antiproliferative activity against human F-36P cells; type: functional, cell-based
[10] = Antiproliferative activity against human OCI-AML3 cells; type: functional, cell-based; settings: OCI-AML-3
[11] = biological target: RAC-gamma serine/threonine-protein kinase (Homo sapiens) (UniProt Q9Y243); assay: Inhibition of human PKBgamma assessed as residual activity at 10 uM
[12] = system: Hepatocyte growth factor receptor (Homo sapiens), P08581 [Y1248H]; assay: Inhibition of human MET Y1248H assessed as residual activity at 10 uM
[13] = biological target: Ribosomal protein S6 kinase alpha-3 (Homo sapiens) (UniProt P51812); assay: Inhibition of human RSK2 assessed as residual activity at 10 uM
[14] = biological target: Ribosomal protein S6 kinase alpha-6 (Homo sapiens) (UniProt Q9UK32); assay: Inhibition of human RSK4 assessed as residual activity at 10 uM
[15] = biological target: Ribosomal protein S6 kinase alpha-1 (Homo sapiens) (UniProt Q15418); assay: Inhibition of human RSK1 assessed as residual activity at 10 uM
[16] = biological target: Glycogen synthase kinase-3 beta (Homo sapiens, UniProt P49841); assay: Inhibition of GSK3B
[17] = biological target: Ribosomal protein S6 kinase alpha-1 (Rattus norvegicus) (UniProt Q63531); assay: Inhibition of rat RSK1 assessed as residual activity at 10 uM
[18] = biological target: NUAK family SNF1-like kinase 1 (Homo sapiens) (UniProt O60285); assay: Inhibition of human ARK5 assessed as residual activity at 10 uM
[19] = biological target: cAMP-dependent protein kinase catalytic subunit PRKX (Homo sapiens) (UniProt P51817); assay: Inhibition of human PrKX assessed as residual activity at 10 uM
[20] = system: OCI-AML2; assay: Antiproliferative activity against human OCI-AML2 cells; type: functional, cell-based
[21] = biological target: 3-phosphoinositide-dependent protein kinase 1 (Homo sapiens) (UniProt O15530); assay: Inhibition of human PDK1 assessed as residual activity at 10 uM
[22] = biological target: Protein kinase C zeta type (Homo sapiens) (UniProt Q05513); assay: Inhibition of human PKCzeta assessed as residual activity at 10 uM
[23] = biological target: Phosphatidylinositol 4,5-bisphosphate 3-kinase catalytic subunit gamma isoform (Homo sapiens, UniProt P48736); assay: Inhibition of PI3Kgamma
[24] = biological target: Ribosomal protein S6 kinase alpha-2 (Homo sapiens) (UniProt Q15349); assay: Inhibition of human RSK3 assessed as residual activity at 10 uM
[25] = biological target: Rho-associated protein kinase 2 (Rattus norvegicus) (UniProt Q62868); assay: Inhibition of rat ROCK2 assessed as residual activity at 10 uM
[26] = biological target: Rho-associated protein kinase 2 (Homo sapiens) (UniProt O75116); assay: Inhibition of human ROCK2 assessed as residual activity at 10 uM
[27] = biological target: Proto-oncogene tyrosine-protein kinase receptor Ret (Homo sapiens) (UniProt P07949); assay: Inhibition of human RET assessed as residual activity at 10 uM
[28] = Cmax in SCID mouse xenografted with human OCI-AML-2 cells at 100 mg/kg, ip administered as a single dose by LC/MS/MS analysis; type: ADME, organism-based; set-up: dose 100 mg/kg, route intraperitoneal; settings: in vivo
Procedure, shortened: (§1)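 SCID mice with subcutaneous OCI-AML2 xenografts (~500-600 mm3) received a single 100 mg/kg ip dose in 1% DMSO, 20% PEG400, pH 4.2. hIGF-I was injected iv at 3 or 6 h, with blood and tumor taken 10 min after. Compound levels were measured by LC/MS/MS.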

[29] = system: HEL; assay: Antiproliferative activity against human HEL 92.1.7 cells; type: functional, cell-based
[30] = biological target: Tyrosine-protein kinase SYK (Homo sapiens, UniProt P43405); assay: Inhibition of SYK
[31] = AUC in SCID mouse xenografted with human OCI-AML-2 cells at 100 mg/kg, ip administered as a single dose by LC/MS/MS analysis; type: ADME, organism-based; set-up: dose 100 mg/kg, route intraperitoneal; settings: in vivo; procedure, shortened: as §1
[32] = system: Mus musculus; assay: Inhibition of PDK1-mediated RSK phosphorylation at Ser221 residue in human OCI-AML-2 cells xenografted in SCID mouse at 100 mg/kg, ip after 3 hrs by LC/MS/MS analysis; settings: OCI-AML2, ip, read-out: INH
[33] = biological target: T1, TGF-beta receptor type-1 (Homo sapiens, UniProt P36897); assay: Inhibition of ALK5
T1 sequence (P36897 whole entry): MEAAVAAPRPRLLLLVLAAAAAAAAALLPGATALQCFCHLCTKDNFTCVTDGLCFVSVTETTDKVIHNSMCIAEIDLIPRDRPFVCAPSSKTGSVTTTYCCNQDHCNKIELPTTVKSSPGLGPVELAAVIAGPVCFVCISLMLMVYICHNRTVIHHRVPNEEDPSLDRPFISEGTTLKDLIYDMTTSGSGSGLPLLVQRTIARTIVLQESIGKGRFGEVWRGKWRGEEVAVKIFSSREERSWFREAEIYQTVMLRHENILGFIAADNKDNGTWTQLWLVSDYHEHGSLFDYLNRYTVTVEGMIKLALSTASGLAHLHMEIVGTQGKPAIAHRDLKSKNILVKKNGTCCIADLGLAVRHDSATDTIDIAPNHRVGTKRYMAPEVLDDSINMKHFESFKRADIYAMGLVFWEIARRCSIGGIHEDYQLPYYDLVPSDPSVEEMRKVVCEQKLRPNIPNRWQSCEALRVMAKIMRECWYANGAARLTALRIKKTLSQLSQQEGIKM

[34] = biological target: Serine/threonine-protein kinase Chk2 (Homo sapiens) (UniProt O96017); assay: Inhibition of human CHK2 assessed as residual activity at 10 uM
[35] = system: Mus musculus; assay: Inhibition of PDK1-mediated AKT phosphorylation at Thr308 residue in human OCI-AML-2 cells xenografted in SCID mouse at 100 mg/kg, ip after 3 hrs by LC/MS/MS analysis; settings: OCI-AML2, ip, read-out: INH
[36] = system: Hepatocyte growth factor receptor (Homo sapiens), P08581 [D1246H]; assay: Inhibition of human MET D1246H mutant assessed as residual activity at 10 uM
[37] = biological target: Serine/threonine-protein kinase NLK (Homo sapiens) (UniProt Q9UBE8); assay: Inhibition of human NLK assessed as residual activity at 10 uM
[38] = biological target: Serine/threonine-protein kinase BRSK1 (Homo sapiens) (UniProt Q8TDC3); assay: Inhibition of human BRSK1 assessed as residual activity at 10 uM
[39] = system: K562; assay: Antiproliferative activity against human K562 cells; type: functional, cell-based
[40] = biological target: RAC-alpha serine/threonine-protein kinase (Homo sapiens, UniProt P31749); assay: Inhibition of AKT1
[41] = biological target: Mitogen-activated protein kinase kinase kinase 5 (Homo sapiens, UniProt Q99683); assay: Inhibition of ASK1
[42] = system: Mus musculus; assay: Inhibition of PDK1-mediated RSK phosphorylation at Ser221 residue in human OCI-AML-2 cells xenografted in SCID mouse at 100 mg/kg, ip after 6 hrs by LC/MS/MS analysis; settings: OCI-AML2, ip, read-out: INH

Ribosomal protein S6 kinase alpha-2 (Homo sapiens), sequence (Q15349 whole entry): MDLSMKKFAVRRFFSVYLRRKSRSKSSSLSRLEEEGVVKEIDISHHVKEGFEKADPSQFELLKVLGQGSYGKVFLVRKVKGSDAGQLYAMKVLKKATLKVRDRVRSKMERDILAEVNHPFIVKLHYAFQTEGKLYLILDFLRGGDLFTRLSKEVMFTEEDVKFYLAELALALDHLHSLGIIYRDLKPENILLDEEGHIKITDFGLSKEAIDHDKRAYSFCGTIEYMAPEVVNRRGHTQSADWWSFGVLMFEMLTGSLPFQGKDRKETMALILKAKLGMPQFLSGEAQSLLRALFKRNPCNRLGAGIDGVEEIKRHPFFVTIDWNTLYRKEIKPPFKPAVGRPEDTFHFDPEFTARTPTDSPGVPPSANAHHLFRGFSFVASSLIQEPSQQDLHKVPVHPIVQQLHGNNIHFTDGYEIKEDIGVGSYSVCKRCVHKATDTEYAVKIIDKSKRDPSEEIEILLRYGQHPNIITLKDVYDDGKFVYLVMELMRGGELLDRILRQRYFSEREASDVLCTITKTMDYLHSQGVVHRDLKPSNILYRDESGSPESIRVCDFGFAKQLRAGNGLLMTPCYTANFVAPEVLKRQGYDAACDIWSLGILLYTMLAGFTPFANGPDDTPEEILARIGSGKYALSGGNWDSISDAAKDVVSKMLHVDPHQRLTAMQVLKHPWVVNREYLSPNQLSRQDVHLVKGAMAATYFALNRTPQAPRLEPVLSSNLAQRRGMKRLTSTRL
Serine/threonine-protein kinase BRSK1 (Homo sapiens), sequence (Q8TDC3 whole entry): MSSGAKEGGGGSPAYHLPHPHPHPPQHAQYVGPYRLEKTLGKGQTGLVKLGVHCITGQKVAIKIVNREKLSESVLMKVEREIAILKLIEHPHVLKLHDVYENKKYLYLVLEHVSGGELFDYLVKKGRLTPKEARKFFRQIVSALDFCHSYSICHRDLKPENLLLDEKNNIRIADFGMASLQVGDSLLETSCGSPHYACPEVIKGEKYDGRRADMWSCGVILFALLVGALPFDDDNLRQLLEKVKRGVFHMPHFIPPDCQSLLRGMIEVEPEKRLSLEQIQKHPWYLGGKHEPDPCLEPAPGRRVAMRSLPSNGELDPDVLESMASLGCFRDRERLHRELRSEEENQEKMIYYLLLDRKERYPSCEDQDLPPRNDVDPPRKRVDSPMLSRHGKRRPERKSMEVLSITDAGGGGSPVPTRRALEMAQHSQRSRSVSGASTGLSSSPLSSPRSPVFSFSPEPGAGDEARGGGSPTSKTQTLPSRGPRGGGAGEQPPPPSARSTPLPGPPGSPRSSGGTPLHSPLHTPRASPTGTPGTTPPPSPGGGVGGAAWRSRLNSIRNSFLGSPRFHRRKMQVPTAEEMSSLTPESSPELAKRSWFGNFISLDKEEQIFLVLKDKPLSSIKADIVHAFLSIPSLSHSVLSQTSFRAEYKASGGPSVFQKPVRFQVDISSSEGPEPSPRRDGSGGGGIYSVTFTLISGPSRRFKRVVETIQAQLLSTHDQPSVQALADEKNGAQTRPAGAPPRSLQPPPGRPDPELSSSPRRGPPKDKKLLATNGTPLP
cAMP-dependent protein kinase catalytic subunit PRKX (Homo sapiens), sequence (P51817 whole entry): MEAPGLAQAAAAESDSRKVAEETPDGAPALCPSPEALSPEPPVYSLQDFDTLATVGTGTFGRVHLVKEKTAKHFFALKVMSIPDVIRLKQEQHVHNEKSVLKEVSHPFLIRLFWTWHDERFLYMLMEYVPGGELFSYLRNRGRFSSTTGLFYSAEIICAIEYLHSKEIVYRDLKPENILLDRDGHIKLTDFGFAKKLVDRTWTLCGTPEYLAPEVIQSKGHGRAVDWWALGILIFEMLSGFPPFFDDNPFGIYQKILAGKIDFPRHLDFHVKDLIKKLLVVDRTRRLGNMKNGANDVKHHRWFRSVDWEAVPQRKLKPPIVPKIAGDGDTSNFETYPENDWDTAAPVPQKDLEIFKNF
Ribosomal protein S6 kinase alpha-6 (Homo sapiens), sequence (Q9UK32 whole entry): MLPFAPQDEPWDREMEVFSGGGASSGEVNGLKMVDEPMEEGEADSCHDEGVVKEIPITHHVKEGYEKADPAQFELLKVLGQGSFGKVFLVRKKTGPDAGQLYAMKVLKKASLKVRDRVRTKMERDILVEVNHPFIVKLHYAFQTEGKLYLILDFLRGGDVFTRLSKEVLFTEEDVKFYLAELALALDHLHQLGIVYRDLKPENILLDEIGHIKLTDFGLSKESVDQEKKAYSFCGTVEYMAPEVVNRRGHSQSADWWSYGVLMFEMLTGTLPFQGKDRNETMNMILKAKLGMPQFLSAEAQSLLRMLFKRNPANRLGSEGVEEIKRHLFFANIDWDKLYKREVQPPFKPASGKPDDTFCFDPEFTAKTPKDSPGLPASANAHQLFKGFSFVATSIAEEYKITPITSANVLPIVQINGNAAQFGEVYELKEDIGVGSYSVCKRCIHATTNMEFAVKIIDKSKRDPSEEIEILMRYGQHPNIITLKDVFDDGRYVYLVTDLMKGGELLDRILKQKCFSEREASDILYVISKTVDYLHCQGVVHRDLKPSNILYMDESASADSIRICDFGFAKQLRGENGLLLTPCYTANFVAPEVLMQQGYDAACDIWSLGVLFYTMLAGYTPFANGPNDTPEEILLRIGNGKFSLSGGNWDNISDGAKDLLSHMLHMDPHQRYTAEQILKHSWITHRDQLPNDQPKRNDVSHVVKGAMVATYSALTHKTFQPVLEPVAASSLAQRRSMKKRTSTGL
Serine/threonine-protein kinase Sgk1 (Homo sapiens), sequence (O00141 whole entry): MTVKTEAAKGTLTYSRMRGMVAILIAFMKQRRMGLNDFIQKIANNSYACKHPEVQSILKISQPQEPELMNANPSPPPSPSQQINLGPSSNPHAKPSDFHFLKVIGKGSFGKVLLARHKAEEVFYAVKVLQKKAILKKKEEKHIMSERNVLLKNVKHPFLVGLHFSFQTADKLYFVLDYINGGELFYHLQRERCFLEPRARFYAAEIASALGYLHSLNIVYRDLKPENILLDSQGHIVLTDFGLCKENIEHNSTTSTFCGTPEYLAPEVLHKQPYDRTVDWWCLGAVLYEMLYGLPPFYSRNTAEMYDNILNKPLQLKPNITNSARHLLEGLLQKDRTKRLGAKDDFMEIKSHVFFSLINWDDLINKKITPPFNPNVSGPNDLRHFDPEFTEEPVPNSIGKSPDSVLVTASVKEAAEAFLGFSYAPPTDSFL
3-phosphoinositide-dependent protein kinase 1 (Homo sapiens), sequence (O15530 whole entry): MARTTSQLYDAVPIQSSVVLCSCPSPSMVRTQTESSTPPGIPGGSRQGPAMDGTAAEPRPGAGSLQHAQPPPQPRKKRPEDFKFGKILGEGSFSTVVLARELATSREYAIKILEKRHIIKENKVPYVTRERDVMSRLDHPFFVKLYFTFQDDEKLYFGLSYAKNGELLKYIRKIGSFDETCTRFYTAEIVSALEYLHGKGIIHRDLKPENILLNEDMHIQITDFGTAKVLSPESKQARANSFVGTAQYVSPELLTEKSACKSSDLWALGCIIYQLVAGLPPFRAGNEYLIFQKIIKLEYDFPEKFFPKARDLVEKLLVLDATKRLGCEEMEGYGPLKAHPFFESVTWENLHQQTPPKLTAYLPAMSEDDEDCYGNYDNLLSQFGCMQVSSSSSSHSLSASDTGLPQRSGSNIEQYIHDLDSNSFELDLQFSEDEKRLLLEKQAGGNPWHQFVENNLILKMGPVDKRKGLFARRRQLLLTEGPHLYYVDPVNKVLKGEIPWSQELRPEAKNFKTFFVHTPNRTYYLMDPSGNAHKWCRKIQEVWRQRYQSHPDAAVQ
Serine/threonine-protein kinase BRSK2 (Homo sapiens), sequence (Q8IWQ3 whole entry): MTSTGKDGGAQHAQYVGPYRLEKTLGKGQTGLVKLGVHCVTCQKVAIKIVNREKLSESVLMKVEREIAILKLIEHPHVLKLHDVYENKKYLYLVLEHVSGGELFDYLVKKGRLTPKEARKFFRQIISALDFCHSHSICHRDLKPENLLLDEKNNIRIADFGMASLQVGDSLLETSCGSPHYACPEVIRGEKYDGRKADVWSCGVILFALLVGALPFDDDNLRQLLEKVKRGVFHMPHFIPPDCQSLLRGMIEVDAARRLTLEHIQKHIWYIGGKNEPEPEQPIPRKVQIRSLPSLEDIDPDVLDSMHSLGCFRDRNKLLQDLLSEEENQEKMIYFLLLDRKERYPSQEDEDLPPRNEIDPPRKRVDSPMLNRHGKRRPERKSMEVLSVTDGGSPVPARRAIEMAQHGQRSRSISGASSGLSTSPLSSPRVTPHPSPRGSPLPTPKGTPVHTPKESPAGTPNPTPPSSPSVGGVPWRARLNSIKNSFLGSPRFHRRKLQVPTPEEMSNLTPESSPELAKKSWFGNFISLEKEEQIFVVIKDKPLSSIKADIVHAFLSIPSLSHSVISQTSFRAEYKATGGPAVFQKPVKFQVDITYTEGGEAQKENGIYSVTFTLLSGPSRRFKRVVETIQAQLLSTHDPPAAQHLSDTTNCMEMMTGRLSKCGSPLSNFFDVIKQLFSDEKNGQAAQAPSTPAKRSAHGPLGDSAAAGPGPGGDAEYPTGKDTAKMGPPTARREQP
Protein kinase C zeta type (Homo sapiens), sequence (Q05513 whole entry, looked up, canonical isoform): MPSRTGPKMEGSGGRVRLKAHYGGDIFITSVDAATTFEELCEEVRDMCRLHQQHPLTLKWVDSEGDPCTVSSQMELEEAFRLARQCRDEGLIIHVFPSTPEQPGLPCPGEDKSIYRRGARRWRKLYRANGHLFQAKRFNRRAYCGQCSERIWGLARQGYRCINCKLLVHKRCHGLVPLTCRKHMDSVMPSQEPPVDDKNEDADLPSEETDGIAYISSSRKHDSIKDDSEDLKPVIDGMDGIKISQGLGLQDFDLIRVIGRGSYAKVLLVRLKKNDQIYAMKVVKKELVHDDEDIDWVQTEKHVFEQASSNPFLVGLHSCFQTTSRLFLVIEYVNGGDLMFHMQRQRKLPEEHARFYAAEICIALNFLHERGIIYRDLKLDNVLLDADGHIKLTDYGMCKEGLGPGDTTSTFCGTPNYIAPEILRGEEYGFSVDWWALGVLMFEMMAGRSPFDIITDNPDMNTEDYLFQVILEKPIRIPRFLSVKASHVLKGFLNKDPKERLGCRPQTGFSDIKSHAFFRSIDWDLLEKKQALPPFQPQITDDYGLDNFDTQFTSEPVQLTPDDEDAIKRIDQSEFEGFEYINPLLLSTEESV

Compound: CNc1nc(-c2ccc3c(N)n[nH]c3c2)cc(N2C[C@@H](C(=O)NC3CCCCC3)CC[C@H]2C)n1
- inhibition in vivo at 100 mg/kg [1]: 29%
- Activity [2]: 23%
- Activity [3]: -2%
- Activity [4]: 21%
- Activity [5]: 13%
- IC50 [6]: > 10 µM
- Activity [7]: 44%
- IC50 [8]: > 25.1 µM
- IC50 [9]: 0.28 µM
- IC50 [10]: 0.52 µM
- Activity [11]: 22%
- Activity [12]: 49%
- Activity [13]: 28%
- Activity [14]: 12%
- Activity [15]: 46%
- IC50 [16]: > 25.1 µM
- Activity [17]: 34%
- Activity [18]: 16%
- Activity [19]: 4%
- IC50 [20]: 0.35 µM
- Activity [21]: 0%
- Activity [22]: 29%
- IC50 [23]: 25.1 µM
- Activity [24]: 14%
- Activity [25]: 17%
- Activity [26]: 26%
- Activity [27]: 46%
- Cmax [28]: 4510 ng/mL
- IC50 [29]: > 30 µM
- IC50 [30]: > 25.1 µM
- AUC [31]: 31400 ng·h/mL
- inhibition in vivo at 100 mg/kg [32]: 57%
- IC50 ([33]; read-out: IC50): > 10 µM
- IC50 ([33]; read-out: pIC50 (converted)): > 10 µM
- Activity [34]: 29%
- inhibition in vivo at 100 mg/kg [35]: 58%
- Activity [36]: 43%
- Activity [37]: 38%
- Activity [38]: 33%
- IC50 [39]: 18 µM
- IC50 [40]: > 10 µM
- IC50 [41]: > 27.5 µM
- inhibition in vivo at 100 mg/kg [42]: 71%
